# Assay outcomes from PubChem BioAssay.
# CHT allo act: human CHT allosteric activation; AID 488977; 0.49% of 310,000 active; CHT-expressing cells, membrane potential dye, choline EC20; stronger effect = higher value; LV-AA mutant CHT in HEK293 cells; B-score at 10 µM;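 active = initial fluorescence not abnormally high and integrated response B-score, plate-corrected, over 3 SD above library mean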
# Target sequence (Q9GZV3 whole entry, looked up): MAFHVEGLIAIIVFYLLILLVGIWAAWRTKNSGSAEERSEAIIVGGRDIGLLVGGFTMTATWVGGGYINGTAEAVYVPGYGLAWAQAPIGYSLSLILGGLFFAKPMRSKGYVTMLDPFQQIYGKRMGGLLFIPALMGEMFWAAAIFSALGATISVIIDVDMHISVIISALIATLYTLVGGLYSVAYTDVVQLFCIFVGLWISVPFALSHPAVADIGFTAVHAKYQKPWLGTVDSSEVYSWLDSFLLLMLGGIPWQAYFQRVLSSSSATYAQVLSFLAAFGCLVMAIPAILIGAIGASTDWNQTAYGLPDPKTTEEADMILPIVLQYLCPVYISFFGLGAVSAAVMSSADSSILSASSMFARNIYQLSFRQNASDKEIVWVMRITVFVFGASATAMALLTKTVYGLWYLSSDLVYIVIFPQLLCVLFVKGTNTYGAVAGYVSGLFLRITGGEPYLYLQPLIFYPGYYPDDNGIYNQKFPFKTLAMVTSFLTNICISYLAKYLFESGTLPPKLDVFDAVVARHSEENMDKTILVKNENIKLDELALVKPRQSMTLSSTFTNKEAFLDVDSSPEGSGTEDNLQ
# PolyA inhibitor: blocks polyadenylation in yeast reporter cells; S. cerevisiae SKY197-pL101 polyadenylation reporter, beta-gal luminescence; efflux-impaired pdr1/pdr3 knockout yeast; score 100 = 6 SD above DMSO; activity score, % at 12 µM; 0.02% of 300,000 active; AID 1875;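 active = lowest replicate activity score at least 50, where 100 means six control SD above control mean; inconclusive = lowest score under 50 but half or more replicates reach 50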;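 note: yeast exposed to compound for 9 h at 30 °C; higher score means more reporter readthrough which indicates perturbed polyadenylation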
# T cruzi repl: T. cruzi replication inhibition; inhibition, % (test concentration not listed); 1.4% of 300,000 active; AID 1885; T. cruzi beta-gal in NIH3T3, luminescence, 90 h;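 active = mean inhibition across valid replicates above about 55%, limit read from the data; inconclusive = mean below that limit but half or more replicates reach it; inactive = mean below it, under half of replicates reach it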;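 note: signal also drops with host cell toxicity which is not excluded here; higher percent means less beta-gal luminescence so fewer parasites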
#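 Test system: β-gal T. cruzi (Tulahuen C4) inside NIH/3T3 cells / Quantity: 5,000 cells/well / Measured by: luminescence from GalScreen with 0.05% NP40, read after 60 min / Medium: DMEM plus 2% FBS / Measure: parasite load inhibition, % / Reagent: Tulahuen C4 trypomastigotes, 5000/well / Schedule: co-culture of at least 90 h after 3 h attachment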
# CHT block: human CHT choline transport inhibition; B-score at 10 µM; CHT-expressing cells, membrane potential dye, choline response; stronger effect = lower value; 0.86% of 310,000 active; AID 488975; Q9GZV3;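 active = B-score over 3 SD under the library average, and starting fluorescence ratio not unusually high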;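 note: choline stimulus applied at its EC90 after an EC20 pre-addition; B-score computed on integrated fluorescence ratio after choline addition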
# Hits are given with their value; 0 = inactive; ? = inconclusive; - = no result given. Hits are enriched below; roughly 2.6% of the tested compounds scored in any of these assays.
SMILES,CHT allo act,PolyA inhibitor,T cruzi repl,CHT block
COc1ccc(Nc2nc(NC(C)(C)C)nc(N3CCOCC3)n2)c(OC)c1,0,0,59,0
Cc1ccc(C(=O)C[n+]2cc(-c3ccc(C)cc3)n3c2CCCCC3)cc1,0,0,69,0
CC1C(=O)OC2C1CCC1(C)CCC(=O)C(C)C21 (stereo not given),0,0,55,0
COc1ccc(CCn2c(C)cc(C(=O)CCl)c2C)cc1OC,0,0,0,0
COc1ccccc1N1CCN(CCCNC(=O)Nc2ccccc2)CC1,0,0,0,0
Cc1sc2ncnc(N3CCN(CCOc4ccc(Cl)cc4)CC3)c2c1C,0,0,58.9,0
O=C(c1cc2cc(F)ccc2[nH]1)N1CCc2ccccc21,0,0,0,0
Cc1nn(C(=O)c2nn(C)cc2[N+](=O)[O-])c(C)c1Cl,0,0,0,0
COc1ccc(C(=O)C2CCCN(Cc3ccc(C#CCCO)cc3)C2)cc1F (stereo not given),0,0,59,0
Cc1ccsc1C(=O)C1CCCN(Cc2cn(C)nc2-c2ccccc2)C1 (stereo not given),0,0,0,0
Cc1cc2[nH]c3c(c[n+](C)c4ccccc34)c2cc1C,0,0,59.1,0
COc1ccc(Nc2nc(N3CCCCC3)nc3ccccc23)c(OC)c1,0,0,58,0
CN1Cc2c(N3CCOCC3)nc(SCc3ccccc3)c(C#N)c2CC1(C)C,0,0,57.7,0
CCC1CSC(Nc2ccc(C(=O)/C=C/c3cccc(C)c3)cc2)=N1 (stereo not given),0,0,60,0
CC(C)(C)c1ccc(C(=O)N2CCN(CCNC(=O)C(=O)NCc3ccc(Cl)cc3)CC2)cc1,0,0,66,0
CCOC(=O)/C(=C/C=C1\Sc2ccccc2N1CC)C(C)=O,0,0,0,0
COc1cccc(CN2CCNC(=O)C2CC(=O)NCCN2CCOCC2)c1OC (stereo not given),0,0,0,0
Cc1ccc(-c2ccccc2[C@@H]2C[C@H]3CN(C)C(=O)[C@]34CCCN24)o1,0,0,0,0
Cc1cc2nc3ccc(=[N+](C)C)cc-3sc2cc1N,-,0,68.8,-
COc1ccccc1-[n+]1c(C)cc(/C=C2\Sc3ccccc3N2C)cc1C,0,0,56,0
CCC(=O)N1c2ccc(S(=O)(=O)CCC(=O)N3CCN(c4ccccc4F)CC3)cc2CC1C (stereo not given),0,0,0,0
C=CCOc1ccc(/C=N/n2nnnc2N)cc1OC,0,0,0,0
Cc1ccc(C2CC2/C(=N/O)c2ccc(F)cc2)cc1 (stereo not given),0,0,0,0
CC(=O)c1ccc(N2CCN(C(=O)c3cccs3)CC2)c(F)c1,0,0,0,0
CN1CCN(NC(=O)Nc2cccc(Cl)c2Cl)CC1,0,0,57,0
SMILES,CHT allo act,PolyA inhibitor,T cruzi repl,CHT block
Cc1oc(-c2cccc(Cl)c2)nc1CN1CCC(C(=O)NCCCN2CC(C)CC(C)C2)CC1 (stereo not given),0,0,?,0
O=[N+]([O-])c1nn(-c2ccc3c(c2)OCCO3)n(O)c1=NC1CCCC1,0,0,90,0
CCC(C)(C)C1CCc2c(sc(NC(=O)c3ccccc3C(=O)O)c2C#N)C1 (stereo not given),0,0,0,-7.7
Cc1ccc(N2CCN(S(=O)(=O)c3ccc(Cl)s3)CC2C)cc1 (stereo not given),0,0,0,0
CC1=NN(c2nc(-c3ccc(C)cc3)cs2)C(=O)C1N=Nc1ccccc1O (stereo not given),0,0,55,0
CCOC(=O)c1c(NC(=O)COC(=O)Cc2ccccc2[N+](=O)[O-])sc(C(=O)N(C)C)c1C,0,0,0,0
O=C(Nc1cccc2ccccc12)c1ccc([N+](=O)[O-])s1,0,0,57,0
OCC1(Cc2ccccc2)CCN(Cc2ccc(C(F)(F)F)cc2)CC1,0,0,0,0
COc1ccc(OC)c(S(=O)(=O)N2CCCC(N3CCN(c4ccccc4)CC3)C2)c1 (stereo not given),0,0,0,0
O=C(NC(NC(=S)Nc1ccccc1)C(Cl)(Cl)Cl)c1cccc(Cl)c1 (stereo not given),0,0,65,0
O=C1/C(=C/c2ccc(N3CCOCC3)o2)SC(=Nc2ccccc2)N1CCc1c[nH]c2ccccc12,0,0,70.6,0
O=C(CN1CCC(C(O)(c2ccccc2)c2ccccc2)CC1)Nc1cc(Cl)ccc1Cl,0,0,55,0
CCC(=O)N1CCN=C1SCc1cccc(F)c1,0,0,0,0
CCN(CC)CCN(C(=O)CN1C(=O)c2ccccc2C1=O)c1nc2cc3c(cc2s1)OCO3,0,0,57,0
CCC1CSC(Nc2ccc(C(=O)/C=C/c3ccc(Oc4ccccc4)cc3)cc2)=N1 (stereo not given),0,0,0,0
Cn1c2ccccc2c2c(C(=O)NCC3CCCO3)cn(C3CCCC3)c(=O)c21 (stereo not given),0,0,0,0
CCCN(CCC)CCCNC(=S)Nc1ccc2nc(N3CCCC3)cc(C)c2c1,0,0,59,-9.5
CCCCN(C(=O)C(C)Oc1ccc(Br)cc1)c1c(N)n(Cc2ccccc2)c(=O)[nH]c1=O (stereo not given),0,0,0,0
COc1ccc(C(=O)N2CCCC(C(=O)O)C2)c2ccccc12 (stereo not given),0,0,0,0
N#Cc1ncccc1CCc1cccc(Cl)c1,0,0,0,0
O=c1cc(N2CCCCC2)c(-c2ccccc2)nn1Cc1ccc(Cl)cc1,0,0,0,0
C/C(Cl)=C/Cc1c(C)[nH]c2c(ccc3ccccc32)c1=O,0,0,0,0
Nc1ccccc1Nc1cc(-c2ccccc2)nn1-c1ccccc1,0,0,55,0
CN1CCN(c2ccc(NC(=O)c3ccc(-c4ccc(Br)cc4)o3)cc2)CC1,0,0,58,0
COc1cccc(N(C(=O)Cn2nnc(-c3ccc(C)cc3)n2)C(C(=O)NC(C)(C)C)c2c[nH]c3ccccc23)c1 (stereo not given),0,0,0,0
SMILES,CHT allo act,PolyA inhibitor,T cruzi repl,CHT block
Cc1ccc(-n2nc3c(c2NC(=O)c2ccc4c(c2)OCO4)CS(=O)C3)c(C)c1 (stereo not given),0,0,0,0
CN1CCN(c2ccc(Nc3ccnc4cc(Cl)ccc34)cc2)CC1,0,0,60,0
O=[N+]([O-])c1ccc(/C=N/NC(=S)Nc2ccc(Cl)cc2Cl)s1,0,0,56,0
CCOC(=O)c1c(NC(=O)N/N=C/c2ccccc2OCC)sc(C(C)=O)c1C,-,0,68,-
Oc1ccc(CN2CCN(c3ccccc3)CC2)c2cccnc12,0,0,64,0
Cc1ccc(-c2nnc3ccc(SCC(=O)Nc4cc(C)on4)nn23)cc1,0,0,0,0
Cc1ccc2[nH]c(C)c(/C=C/c3cc[n+](C)cc3)c2c1,0,0,56.9,0
CCOc1ccc(C(=O)Nc2ccc3[nH]ncc3c2)cc1,0,0,0,0
CC1CCc2c(sc(NC(=O)c3ccccc3C(=O)O)c2C#N)C1 (stereo not given),0,0,0,0
